# In the library only some 5.4% were active in any assay of this set; here they are far more common.
# SKKanGAS inh: S. pyogenes SKKanGAS growth inhibitors in kanamycin, primary screen, streptokinase expression inhibitor project, SKKanGAS strain, BacTiter-Glo luminescence; inhibition, % at 7.5 µM; hit rate 1.3% among 300,000; 6 h;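 active = mean replicate score, as percent of positive control median, at least 50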;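 note: strain carries kanamycin resistance gene driven by streptokinase promoter and grows in 40 µg/ml kanamycin; loss of luminescence reflects streptokinase promoter inhibition or plain growth inhibition; 0% = median of DMSO wells and 100% = positive control at its reference dose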
# Mdm2 MdmX PPI: inhibitors of human Mdm2-MdmX association, primary screen, cell-based, luminescence, split luciferase, SaOS-2, uHTS; hit rate 3% among 330,000; inhibition, % at 8 µM; SaOS-2 split-luciferase Mdm2/MdmX complementation; Protein Mdm4 (Homo sapiens) + E3 ubiquitin-protein ligase Mdm2 (Homo sapiens), …;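 active = inhibition of at least 50% at 8 µM in the primary screen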
# Target sequence (O15151 whole entry, looked up): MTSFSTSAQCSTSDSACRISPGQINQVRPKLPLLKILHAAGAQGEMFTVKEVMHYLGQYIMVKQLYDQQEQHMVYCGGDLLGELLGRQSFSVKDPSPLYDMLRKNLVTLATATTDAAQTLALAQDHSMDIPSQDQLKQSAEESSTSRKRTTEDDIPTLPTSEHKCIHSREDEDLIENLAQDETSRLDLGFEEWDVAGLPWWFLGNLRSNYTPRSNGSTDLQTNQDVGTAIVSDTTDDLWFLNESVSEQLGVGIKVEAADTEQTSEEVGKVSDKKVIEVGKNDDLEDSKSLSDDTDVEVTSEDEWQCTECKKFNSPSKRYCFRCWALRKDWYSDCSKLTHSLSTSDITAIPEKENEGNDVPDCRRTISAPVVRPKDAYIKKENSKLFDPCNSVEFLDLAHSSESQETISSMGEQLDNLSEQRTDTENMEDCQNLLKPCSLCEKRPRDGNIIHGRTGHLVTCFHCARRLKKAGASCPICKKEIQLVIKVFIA
# Target sequence (Q00987 whole entry, looked up): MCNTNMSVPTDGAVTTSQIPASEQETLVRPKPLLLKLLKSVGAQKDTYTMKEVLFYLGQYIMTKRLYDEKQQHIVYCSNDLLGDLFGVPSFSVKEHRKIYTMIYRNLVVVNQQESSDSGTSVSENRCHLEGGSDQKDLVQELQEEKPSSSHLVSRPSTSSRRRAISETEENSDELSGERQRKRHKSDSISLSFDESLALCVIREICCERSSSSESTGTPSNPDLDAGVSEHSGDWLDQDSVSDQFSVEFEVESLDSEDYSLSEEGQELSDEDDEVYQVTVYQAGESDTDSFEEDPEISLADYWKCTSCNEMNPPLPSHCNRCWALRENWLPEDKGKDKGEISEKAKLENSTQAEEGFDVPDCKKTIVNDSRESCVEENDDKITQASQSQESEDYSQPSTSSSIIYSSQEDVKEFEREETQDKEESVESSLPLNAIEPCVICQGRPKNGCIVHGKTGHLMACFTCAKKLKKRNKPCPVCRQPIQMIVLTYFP
# CSC inhib: cancer stem cell viability inhibitors, primary screen, luminescence; cancer stem cell-like cells viability; AID 2717, 2010; inhibition, % at 7.5 µM; hit rate 1.1% among 300,000; in the data active = inhibition above about 75%; tested in HMLE shEcad cells
# T cruzi repl: inhibitors of intracellular T. cruzi growth, primary screen, luminescence, NIH3T3 host cells. T. cruzi beta-gal in NIH3T3, 90 h. inhibition, % (no concentration beside the values). hit rate 1.4% among 300,000. AID 1885, 2009;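 active = mean inhibition across valid replicates above about 55%, limit read from the data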;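 note: signal also drops with host cell toxicity which is not excluded here; 0% = plate median of DMSO wells and 100% = zero luminescence signal; higher percent means less beta-gal luminescence so fewer parasites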
#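 System: NIH/3T3 fibroblasts plus reporter T. cruzi. Medium: DMEM plus 2% FBS. Probe or stimulus: 5000 reporter trypomastigotes per well. Compound: single 50 nL compound addition per well in DMSO. Incubation: co-culture of at least 90 h after 3 h attachment. Detection: GalScreen β-gal luminescence, detergent lysis, 60 min. Evaluation: parasite load inhibition, %.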
# aSyn UTR inh: MLPCN primary screen, SNCA 5' untranslated region. alpha-synuclein 5'UTR reporter, inhibitor activity. inhibition, % (tested at 7.5 µM). hit rate 0.82% among 300,000; in the data active = inhibition above about 60%;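 note: H4 neuroglioblastoma cells stably carrying SNCA 5'UTR luciferase fusion; 0% = DMSO wells and 100% = positive control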
# Mdm2 MdmX conf: Mdm2-MdmX complex disruptors, retested hits, confirmation, luminescence, single concentration | Mdm2-MdmX binding, luminescent assay | shares compounds with Mdm2 MdmX PPI | hit rate 55% among 10,000 | inhibition, % at 8 µM; in the data active = inhibition above about 40%
# Full FLuc ctr: full-length luciferase signal inhibition, confirmation, counter-screen for Mdm2/MdmX interaction inhibitor project, cell-based, single concentration, SaOS-2; inhibition, % at 8 µM; SaOS-2 full-length luciferase counterscreen, luminescence; hit rate 77% among 6,200; shares compounds with Mdm2 MdmX PPI;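 active = mean inhibition at 8 µM reaching about 37%, which flags the compound as non-specific, limit read from the data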;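 note: p53-null SaOS-2 cells with luciferase driven by a doxycycline-inducible promoter; compound on cells about two nights before reading with doxycycline added after day one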
# * = called active by the depositor; . = no result shown; ! = a repeat was not active.
SMILES,SKKanGAS inh,Mdm2 MdmX PPI,CSC inhib,T cruzi repl,aSyn UTR inh,Mdm2 MdmX conf,Full FLuc ctr
COc1cc(/C=C2\COC/C(=C\c3ccc(O)c(OC)c3)C2=O)ccc1O,15.6,100.3*,86.7*,-26.4,102.5*,100.1*,53.0*
CC(=O)Nc1ccc(NC(=O)C(C)Sc2nc3ccccc3c(=O)n2CC2CCCO2)cc1 (stereo not given),0.1,17.9,-9.0,-7.7,-2.4,.,.
C/C(=N\N=C(N)N)c1ccc(Cl)cc1Cl,3.7,27.6,10.9,25.0,11.1,.,.
COc1ccc(-c2c[n+](CC(=O)c3cccs3)c3n2CCC3)cc1,0.3,34.7,-4.9,0.1,-10.7,.,.
COc1ccc(-c2cc([C@H]3[C@H]4C=CC[C@@H](C)[C@@H]4C(=O)N3Cc3ccccc3)ccc2F)cc1OC,34.0,10.2,-1.2,16.3,-16.2,.,.
O=C(Nc1ccc(-c2nc3ccccc3[nH]2)cc1)c1ccco1,9.6,-164.0,20.0,5.1,-133.4,.,.
CCCCCc1cc(=O)oc2c(C(CCN3CCCC(C)C3)c3cc(OC)c(OC)c(OC)c3)c(OC)cc(OC)c12 (stereo not given),8.0,100.2*,101.7*,50.3,43.9,52.2*,43.4*
CC(Oc1ccc(C#N)cc1)C(=O)NC1CCCC1 (stereo not given),.,-1.8,.,.,.,.,.
Fc1ccc(-n2nnnc2-c2cnc(-c3cccs3)nc2C(F)(F)F)cc1,7.0,56.2*,21.9,9.2,7.7,43.5*,58.7*
Cc1cc(=O)[nH]c2c(C)cc(S(=O)(=O)N3CCCCC3)cc12,-2.9,69.5*,-8.5,-1.5,11.2,54.1*,89.2*
COc1ccc(-c2ccc(SCC(=O)N3CCN(c4ccccc4)CC3)nn2)cc1,0.1,52.3*,-6.5,-12.3,-11.0,10.2,.
Cc1sc2ncnc(SCC(=O)N3c4ccccc4Sc4ccc(Cl)cc43)c2c1C,4.4,12.1,12.5,13.3,5.3,.,.
O=C(/C=C/c1ccccc1[N+](=O)[O-])c1ccccc1Br,2.7,72.4*,84.3*,-15.3,-78.5,5.8,.
Cn1cc([C@@H]2C[C@H]3CN(Cc4cccc(Cl)c4)C(=O)[C@]34CCCN24)c(-c2ccccc2)n1,-4.9,1.3,5.0,12.7,33.5,.,.
CCN1C/C(=C/c2ccc(OC)c(O)c2)C(=O)/C(=C/c2ccc(OC)c(O)c2)C1,0.6,99.9*,102.4*,51.3,116.0*,99.7*,41.0*
COc1cccc(-n2c(SCC(=O)N3CCc4ccccc43)nnc2-c2c[nH]c3ccccc23)c1,0.1,74.9*,37.5,-30.6,25.4,48.9*,82.7*
CSc1cccc(NC(=O)CN2C(=O)c3ccccc3S2(=O)=O)c1,1.6,53.1*,-3.1,-12.8,47.9,44.3*,77.2*
O=C(NCc1ccccn1)c1cc(-c2ccc(-c3ccccc3)cc2)nc2ccccc12,29.4,83.6*,49.7,-34.6,-14.4,60.6*,54.0*
CCN1CCN(CCNC(=O)CCCn2nc(C)c3c(C)n(-c4ccc(C)cc4)nc3c2=O)CC1,1.1,-2.8,-3.1,-0.9,22.8,.,.
CC(=O)NC(c1ccc(Cl)cc1Cl)c1ccc2cccnc2c1O (stereo not given),73.2*,68.0*,-17.9,62.1*,85.9*,86.7*,53.5*
COc1ccc(-c2oc(=O)c3cc(OC)c(OC)cc3c2/C=C/c2cccc([N+](=O)[O-])c2)cc1,.,54.0*,32.5,.,.,14.6,.
CCN1CCN(c2ccc(S(=O)(=O)N3CCCCC3)cc2NC(=O)CC(NC(C)=O)c2ccccc2)CC1 (stereo not given),-1.3,10.0,-8.7,-5.2,-8.5,.,.
COc1ccc2[nH]c3c(c2c1)CCN1C(=O)C(CC(=O)NCCC2=CCCCC2)C[C@H](C(=O)N2CCOCC2)[C@@]31C (stereo not given in full),.,17.2,.,.,.,.,.
O=C(/C=C/c1cccc(Cl)c1)NCCN1CCOCC1,-2.3,76.0*,0.7,-1.4,-0.5,-17.7,.
N#CC(c1ccccc1)c1ccc2c(C(F)(F)F)cc(C(F)(F)F)nc2n1 (stereo not given),-3.0,68.0*,-6.4,11.9,31.2,8.8,.
SMILES,SKKanGAS inh,Mdm2 MdmX PPI,CSC inhib,T cruzi repl,aSyn UTR inh,Mdm2 MdmX conf,Full FLuc ctr
Cc1c(O)cccc1C(=O)N[C@@H](CSc1ccccc1)[C@H](O)CN1C[C@H]2CCCC[C@H]2C[C@H]1C(=O)NC(C)(C)C,9.1,56.4*,77.5*!,66.6*!,-23.2,17.6,.
S=c1[nH]nc(C2CCCCC2)n1/N=C/c1ccc(Cl)cc1,4.6,-12.2,8.4,2.8,32.1,.,.
COCC(C)n1c(C)cc(C(=O)COC(=O)c2cc(=O)[nH]c3ccccc23)c1C (stereo not given),.,57.9*,1.7,.,.,68.1*,97.1*
CCOC(=O)/C=c1\s/c(=C\c2ccc3cc(OC)ccc3c2)c(=O)n1CC(=O)NCC1CCCO1 (stereo not given),-14.5,74.5*,21.2,-7.6,-36.5,-3.8,.
O=C(c1nnsc1S(=O)(=O)c1ccc(Cl)cc1)N1CCOCC1,-0.9,94.9*,.,17.8,-34.4,68.2*,19.3
CCN(C1CCCCC1)S(=O)(=O)CCNC(=O)c1ccccc1,-1.6,14.7,-2.5,-8.9,15.7,.,.
CCN1CCN(c2cc(C)c3cc(NC(=S)N4CCN(c5ccccc5F)CC4)ccc3n2)CC1,-2.6,79.9*,56.7,27.0,-21.4,44.9*,59.9*
Cc1nn(C)c(Sc2ccccn2)c1[N+](=O)[O-],1.8,13.0,-15.6,-6.8,-86.9,.,.
CC(C)C[C@H](NC(=O)c1[nH]cnc1C(=O)N[C@@H](C)C(=O)OCc1ccccc1)C(=O)OC(C)(C)C,19.7,-8.0,-4.0,8.8,9.0,.,.
CCN1CCN(Cc2nc3cc(NC(=O)COc4ccc([N+](=O)[O-])cc4)ccc3n2C)CC1,-4.5,-3.7,.,19.8,-9.9,.,.
COc1ccc(Cc2noc(CN3CCN(Cc4csc(C)n4)CC3)n2)cc1OC,-2.4,-5.3,-1.2,-2.3,-8.1,.,.
COc1ccc(C)cc1NC(=O)CO/N=C(\N)CC(=O)NC1CCCCC1,.,15.3,-3.6,.,.,.,.
Cc1ccc(Cl)cc1N1CCN(Cc2nc3c(c(=O)[nH]c(=O)n3C)n2CCc2ccccc2)CC1,0.6,63.6*,5.1,22.6,5.5,13.9,.
